Experimental data taken from BindingDB's records for doi:10.1021/jm2005767 (Virginia Commonwealth University, 2011).

Target: Prothrombin (Homo sapiens, UniProt P00734)
Assay: Inhibition of human alpha-thrombin assessed as spectrozyme TH hydrolysis after 10 mins by spectrophotometric analysis
Procedure, shortened: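 Human α-thrombin (~5 nM initial) preincubated 10 min with inhibitor (4 μg/ml to 5 mg/ml stocks) at 25 °C. Buffer: 20 mM Tris-HCl pH 7.4, 100 mM NaCl, 2.5 mM CaCl2, 0.1% PEG 8000. Fractional residual activity fitted to logistic equation (Hill slope fixed at 1) for IC50 and efficacy ΔY.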

CCOC(=O)c1c(C)oc2cc(OC(=O)N3CCOCC3)c(OS(=O)(=O)O)cc12
IC50: > 2.5 mM
